Key:
Plasmodium berghei [1] = experiment: Antiplasmodial activity against Plasmodium berghei CTRPp expressing GFP assessed as inhibition of early sporogonic stages development at 50 ug/ml after 24 hrs by fluorescence microscopy
HaCaT = experiment: Cytotoxicity against human HaCaT cells; format: cell-based
A-375 = experiment: Cytotoxicity against human A375 cells; format: cell-based
Plasmodium berghei [2] = experiment: Antiplasmodial activity against Plasmodium berghei CTRPp expressing GFP assessed as decrease in capacity of zygote to undergo ookinete maturation after 24 hrs by Zeiss fluorescence microscopy; format: functional, organism-based
Method in brief: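 Mice were primed with phenylhydrazine 120 mg/kg ip and infected ip with 10^7 P. berghei CTRPp.GFP RBCs. Day-4 blood with >3 exflagellation centres/1000 RBCs went into pH 7.4 RPMI 1640 (100 μM xanthurenic acid, 20% FBS) with compound over a dose range. Incubation was 19 °C, 24 h. GFP zygotes and ookinetes were counted by fluorescence microscopy, with inhibition calculated against 0.1% DMSO. Wells were in triplicate, and experiments were run at least twice.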

Plasmodium berghei [3] = experiment: Antiplasmodial activity against Plasmodium berghei CTRPp expressing GFP assessed as inhibition of early sporogonic stages development after 24 hrs by fluorescence microscopy

Row | SMILES | inhibition at 50 µg/mL (Plasmodium berghei [1]) | further results
1 | C/C=C(/C)C(=O)O[C@@H]1[C@H]2[C@H](C/C(C)=C/CC[C@]3(C)O[C@@H]13)OC(=O)[C@@]2(C)O | 22 to 35% | –
2 | C/C=C(/C)C(=O)O[C@]1(C)C(=O)O[C@H]2C/C(C)=C/CC/C(C)=C/[C@H](OC(=O)[C@@]3(C)O[C@H]3C)[C@@H]21 | 92% | IC50 (HaCaT): > 100 µM; IC50 (A-375): > 100 µM; IC50 (Plasmodium berghei [2]): 48.4 µM; IC50 (Plasmodium berghei [3]): 82.3 µM
3 | C=C[C@@]12COC(=O)C(=C)[C@@H]1[C@@H](O)[C@H](C(=C)C(=O)OC)[C@@H](OC(=O)C(=C)CO)C2 [VERNODALOL] | – | IC50 (Plasmodium berghei [3]): 19 µM
4 | C/C=C(/C)C(=O)O[C@]1(C)C(=O)O[C@H]2C[C@]3(C)O[C@H]3CC/C(C)=C/[C@H](OC(=O)[C@@]3(C)O[C@H]3C)[C@@H]21 | 22 to 35% | –
5 | C/C=C(/C)C(=O)O[C@]1(C)C(=O)O[C@H]2C/C(C)=C/CC[C@]3(C)O[C@H]3[C@H](OC(=O)[C@@]3(C)O[C@H]3C)[C@@H]21 | 22 to 35% | –
6 | C=C1C[C@H](OC(=O)/C(C)=C\C)[C@H]2[C@H](/C=C(\C)CC[C@@H]1O)OC(=O)[C@@]2(C)O | 22 to 35% | –
7 | C=C1C[C@@H]2OC(=O)[C@@](C)(O)[C@H]2[C@@H](OC(=O)/C(C)=C\C)[C@@H]2O[C@@]2(C)CC[C@H]1OO | 22 to 35% | –
8 | C/C=C(/C)C(=O)O[C@H]1/C=C(\C)CC[C@@H]2O[C@@]2(C)C[C@@H]2OC(=O)[C@@](C)(O)[C@@H]12 | 22 to 35% | –

Reference: ChEMBL document CHEMBL4130466, “Angeloylated Germacranolides from Daucus virgatus and Their Plasmodium Transmission Blocking Activity” (J Nat Prod, 2017)
